Results on 1 molecule are retold here after PMC7036014 (Molecular cell, 2019).

Residue numbers refer to the chain shown, from its start.

For experiment [1], the target named is T1, SIRT1 (Homo sapiens, UniProt Q96EB6).
T1 sequence (Q96EB6 1-747): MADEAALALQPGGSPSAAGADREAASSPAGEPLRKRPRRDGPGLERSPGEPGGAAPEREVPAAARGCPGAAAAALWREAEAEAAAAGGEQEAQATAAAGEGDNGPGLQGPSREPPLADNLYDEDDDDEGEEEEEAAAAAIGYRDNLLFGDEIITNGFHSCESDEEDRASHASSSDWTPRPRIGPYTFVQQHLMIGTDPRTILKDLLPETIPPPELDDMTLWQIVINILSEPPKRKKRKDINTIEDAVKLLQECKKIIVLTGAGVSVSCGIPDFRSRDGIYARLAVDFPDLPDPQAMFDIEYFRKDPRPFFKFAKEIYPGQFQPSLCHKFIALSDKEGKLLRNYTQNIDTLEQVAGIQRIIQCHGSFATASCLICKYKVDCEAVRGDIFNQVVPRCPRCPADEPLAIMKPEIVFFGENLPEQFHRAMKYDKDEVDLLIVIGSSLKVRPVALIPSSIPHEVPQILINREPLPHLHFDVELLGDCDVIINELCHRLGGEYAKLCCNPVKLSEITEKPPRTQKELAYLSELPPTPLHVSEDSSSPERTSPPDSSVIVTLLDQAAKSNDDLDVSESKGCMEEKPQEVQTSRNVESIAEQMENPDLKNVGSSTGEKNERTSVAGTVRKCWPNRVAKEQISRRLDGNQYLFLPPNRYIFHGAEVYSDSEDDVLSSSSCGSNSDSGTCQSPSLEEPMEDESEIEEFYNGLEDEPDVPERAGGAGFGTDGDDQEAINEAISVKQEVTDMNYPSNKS
Nature of the experiment: HPLC-MS/MS SIRT1 deacetylation assay with acetylated peptide substrates. It counts as biochemical. A digest of the protocol: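 Recombinant SIRT1 (1 μM, E. coli-expressed) incubated with acetylated peptide (0–250 μM) plus fatty acid in 25 mM Tris, pH 8.0, 50 mM NaCl, 1 mM DTT, 1 mM NAD+ for 60 min at 37°C. Deacetylation quantified by HPLC-MS/MS with positive-mode electrospray. Km, Vmax and kcat obtained from Lineweaver-Burk plots.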

Experiment [2] has as its target T1, SIRT1. Put plainly: Circular dichroic analysis of SIRT1 secondary structure with ligand. The conditions noted are these: with ligand; 23% without ligand.
The next experiment concerns the target T2, PLIN5-pM (S155E) (Mus musculus, UniProt Q8BVZ1, S155E).
T2 sequence (Q8BVZ1 1-463 S155E): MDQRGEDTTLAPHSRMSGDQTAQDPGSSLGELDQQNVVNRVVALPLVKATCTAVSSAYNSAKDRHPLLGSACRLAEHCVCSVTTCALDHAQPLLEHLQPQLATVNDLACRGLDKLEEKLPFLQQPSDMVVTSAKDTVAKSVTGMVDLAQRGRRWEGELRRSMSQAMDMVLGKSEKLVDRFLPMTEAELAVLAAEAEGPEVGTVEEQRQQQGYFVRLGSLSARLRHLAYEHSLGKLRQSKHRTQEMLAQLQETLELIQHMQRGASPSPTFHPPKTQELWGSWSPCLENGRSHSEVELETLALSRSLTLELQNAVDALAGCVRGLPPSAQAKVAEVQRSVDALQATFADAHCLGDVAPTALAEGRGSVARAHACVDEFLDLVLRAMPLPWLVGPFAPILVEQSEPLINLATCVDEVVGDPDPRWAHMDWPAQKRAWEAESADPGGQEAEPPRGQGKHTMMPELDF
Put plainly: Tryptophan fluorescence quenching binding assay, PLIN5-pM. Details: species or system murine.

Another experiment deals with T3, PLIN5-pM (Mus musculus, UniProt Q8BVZ1, S155E).
T3 sequence (Q8BVZ1 1-463 S155E): T2 sequence (Q8BVZ1 1-463 S155E)
Put plainly: Circular dichroic analysis of PLIN5-pM with ligand. The arrangement: species or system murine. The conditions noted are these: addition of ligand. A digest of the protocol: (§1)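 Far-UV CD spectra of the PLIN5 phospho-mutants in 10 mM NaH2PO4, pH 7.5, with 10 mM NaCl, with and without ligand. Run at 25°C in a 1 mm path cuvette. Ligand incubated 2–5 min before each scan. Each spectrum is the average of ten scans, repeated in triplicate.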

The target of a further experiment is T4, PLIN5-pD (Mus musculus, UniProt Q8BVZ1, S155A).
T4 sequence (Q8BVZ1 1-463 S155A): T2 sequence (Q8BVZ1 1-463 S155E) with E155A
Put plainly: Circular dichroic analysis of PLIN5-pD with ligand. The arrangement: species or system murine. To be noted: addition of ligand. A digest of the protocol:
as §1

Experiment [3] has as its system PGC-1α activity, mouse L-cells. Nature of the experiment: PGC-1α luciferase reporter assay in L-cells. The class given is cell-based. To be noted: Plin5 knockout L-cells.
For experiment [4], the system named is cellular cAMP levels, MEF cells. Nature of the experiment: cAMP-Glo Assay in MEF cells. The conditions noted are these: 6 hrs 500 μM 18:1, no Iso/IBMX. The class given is cell-based, mouse. A digest of the protocol:
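MEFs in DMEM/10% FBS given 2% fatty-acid-free BSA or 500 μM 18:1–BSA complex for 6 or 16 h. Then washed and switched to serum-free DMEM with DMSO or 20 μM isoproterenol/500 μM IBMX for 20 min. cAMP-Glo steps at room temperature: lysis 15 min, detection solution 20 min, Kinase-Glo 10 min. n=12–16.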

[5] abbreviates: acetylated FOXO3a peptide substrate.
Setting [6] is: acetylated PGC-1α peptide substrate.
Setting [7] is: fixed amounts of PGC-1α, FOXO3a and H3 peptides, 150 or 600 nM 18:1.

`CCCCCCCC/C=C\CCCCCCCC(=O)O` [18:1, oleic acid]: the “effect on Km and catalytic efficiency on co-addition with resveratrol” value at SIRT1 [1] (PGC-1α peptide, co-addition of 18:1 and resveratrol vs single compound) is “not additive”. Besides, on SIRT1 [1] (setting [5]), the “Km of SIRT1 towards the FOXO3a peptide” value is given as “reduced” and the “SIRT1 catalytic efficiency towards the FOXO3a peptide” value is “increased”. At SIRT1 [1] (setting [6]), the “Km of SIRT1 towards the PGC-1α peptide” value is reported as “lowering”, the “SIRT1 catalytic efficiency (Kcat/Km) towards the PGC-1α peptide” value was “increase” and the enzyme velocity result was “without a significant change”. Further, at SIRT1 [1] (setting [7]), the “deacetylase activity towards FOXO3a and PGC-1α peptides, competition assay” value is reported as “increased”; the “deacetylase activity towards H3, competition assay” value was “decreased”. On SIRT1 [1] (p53-W peptide, 250 nM 18:1, 10 μM resveratrol, 1 μM SRT1720), the “activation of SIRT1 towards mutant p53 peptide (p53-W)” value is “activated”. Moreover, the “allosteric activation of SIRT1 towards wild-type p53 peptide” value on SIRT1 [1] (p53 peptide lacking hydrophobic residue at +1 or +6) was “did not respond”. Moreover, on SIRT1 [2], the “α-helical content of SIRT1” value worked out at 28.6%. The molecule also registered a Kd at PLIN5-pM (S155E) of 36 ± 8 nM. Moreover, the “increase in binding affinity of PLIN5-pM” value on PLIN5-pM (S155E) (PLIN5-pM vs comparator) is given as 2.4 fold. Besides, the “shape of the CD spectrum of PLIN5-pM” value at PLIN5-pM is reported as “robustly altered”. Also, the “CD spectrum changes of PLIN5-pD” value on PLIN5-pD is listed as “more subtle changes”. Also, the “regulation of PGC-1α activity in L-Cells lacking Plin5” value in experiment [3] is listed as “PLIN5 was required”. Besides, the “cellular cAMP levels, acute exposure” value in experiment [4] is on record as “increased”.
